Our source for the IC50 values is ChEMBL document CHEMBL1125649, “Synthesis and antitumor activity of structural analogues of the epipodophyllotoxins” (J Med Chem, 1991).

Values after ≈ are worked out from the molar mass of the structure shown. Bounds are passed on as bounds.

Holding throughout (assay type): functional, cell-based
For one assay, the system named is A549. Nature of the assay: Growth inhibition of A549 (human lung carcinoma) cell line. In a few lines: (§1)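 Cells from ATCC, grown in RPMI 1640 with 10% fetal calf serum. Compounds dissolved in DMSO, diluted in Earle's balanced salt solution then medium, 2-fold serial dilutions, each in triplicate versus triplicate drug-free controls. 2.5 × 10^3 cells per well, 72 h at 37 °C, 5% CO2. MTT added for 90 min, DMSO solubilization, absorbance at 570 nm. IC50 = 50% absorbance reduction versus control, by linear regression of dose-response curves.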

The next assay deals with HT-29. As to the kind of experiment: Growth inhibition of HT-29 (human colon adenocarcinoma) cell line. The procedure, abridged: as §1
Another assay concerns P388. Nature of the assay: Growth inhibition of P388-D1 (murine leukemia) cell line. The note with it: Mus musculus. The procedure, abridged: as §1

Usually IC50 stands for the midpoint of a concentration-inhibition curve. High values mean lower potency, low ones higher potency.

On to `COc1cc([C@@H]2c3cc4c(cc3[C@]3(CO)COC(=O)[C@H]23)OCO4)cc(OC)c1OC`, for which the figures for the half-maximal inhibitory concentration (IC50) with A549, in the assay with HT-29 and in the assay on P388 were 1.2 µg/mL (≈ 2.9 µM), 1.2 µg/mL (≈ 2.9 µM) and 0.59 µg/mL (≈ 1.42 µM), respectively.

As to `COc1cc([C@@H]2c3cc4c(cc3[C@@H](O)[C@@]23CCOC3=O)OCO4)cc(OC)c1O`, the figures for the IC50 in the assay with A549, with HT-29 and with P388 were 48.2 µg/mL (≈ 120 µM), over 50 µg/mL and 16.8 µg/mL (≈ 42 µM), respectively.

With `COc1cc([C@@H]2c3cc4c(cc3[C@H](O)[C@@]23CCOC3=O)OCO4)cc(OC)c1O`, the IC50 in the assay on A549, with HT-29 and in the assay on P388 was over 50 µg/mL throughout.

Consider `COc1cc([C@@H]2c3cc4c(cc3[C@]3(CO)COC(=O)[C@H]23)OCO4)cc(OC)c1O`, for which the half-inhibitory concentration (IC50) came to 12.5 µg/mL (≈ 31.2 µM) with A549, 12.2 µg/mL (≈ 30.5 µM) in the assay with HT-29 and 8 µg/mL (≈ 20 µM) in the assay with P388.

With `COc1cccc2c1C(=O)c1c(O)c3c(c(O)c1C2=O)C[C@@](O)(C(=O)CO)C[C@@H]3O[C@H]1C[C@H](N)[C@H](O)[C@H](C)O1` [DOXORUBICIN], the IC50 was determined as 0.053 µg/mL (≈ 0.0975 µM) with A549, 0.11 µg/mL (≈ 0.202 µM) in the assay on HT-29 and 0.017 µg/mL (≈ 0.0313 µM) in the assay on P388.

Take `COC(=O)[C@@]12CCO[C@@H]1c1cc3c(cc1[C@H]2c1cc(OC)c(OC)c(OC)c1)OCO3`: the IC50 is 11.9 µg/mL (≈ 27.8 µM) in the assay on A549, 17.4 µg/mL (≈ 40.6 µM) with HT-29 and 5.7 µg/mL (≈ 13.3 µM) in the assay on P388.

Turning to `COc1cc([C@H]2C[C@@H](O)c3cc4c(cc32)OCO4)cc(OC)c1O`, the IC50 in the assay on A549 was 0.76 µg/mL (≈ 2.3 µM); in the assay on HT-29, 2.1 µg/mL (≈ 6.36 µM); in the assay on P388, 0.53 µg/mL (≈ 1.6 µM).

Consider `COc1cc([C@H]2C[C@@H](OC)c3cc4c(cc32)OCO4)cc(OC)c1O`, for which the IC50 in the assay with A549 was determined as 1.1 µg/mL (≈ 3.19 µM); with HT-29, 3.2 µg/mL (≈ 9.29 µM); with P388 it was 0.57 µg/mL (≈ 1.66 µM).

As for `COc1cc([C@H]2C[C@H](OC)c3cc4c(cc32)OCO4)cc(OC)c1O`, the IC50 with A549 came to 46.9 µg/mL (≈ 136 µM); in the assay with HT-29, 41.5 µg/mL (≈ 121 µM); with P388, 8.1 µg/mL (≈ 23.5 µM).

As for `COC(=O)[C@@]12CCO[C@@H]1c1cc3c(cc1[C@H]2c1cc(OC)c(O)c(OC)c1)OCO3`, the values for the 50% inhibitory concentration (IC50) with A549, in the assay with HT-29 and in the assay on P388 were over 50 µg/mL, over 50 µg/mL and 43 µg/mL (≈ 104 µM), respectively.

Turning to `COc1cc([C@H]2C[C@H](OC3CCCCC3)c3cc4c(cc32)OCO4)cc(OC)c1O`, the values for the IC50 with A549, in the assay on HT-29 and in the assay with P388 were 9.7 µg/mL (≈ 23.5 µM), 8.6 µg/mL (≈ 20.8 µM) and 6.6 µg/mL (≈ 16 µM), respectively.

As to `COc1cc(C2CC(=O)c3cc4c(cc32)OCO4)cc(OC)c1OC` (stereo not given), the half-inhibitory concentration (IC50) came to 2.9 µg/mL (≈ 8.47 µM) with A549, 2.9 µg/mL (≈ 8.47 µM) in the assay with HT-29 and 1.1 µg/mL (≈ 3.21 µM) with P388.

Take `COc1cc([C@H]2C[C@@H](O)c3cc4c(cc32)OCO4)cc(OC)c1OC`: the 50% inhibitory concentration (IC50) with A549 was 0.038 µg/mL (≈ 0.11 µM); in the assay with HT-29 it was 0.032 µg/mL (≈ 0.0929 µM); in the assay with P388, 0.014 µg/mL (≈ 0.0407 µM).

`COc1cc([C@@H]2c3cc4c(cc3[C@@H](O[C@@H]3O[C@@H]5CO[C@@H](C)O[C@H]5[C@H](O)[C@H]3O)[C@H]3COC(=O)[C@H]23)OCO4)cc(OC)c1O` [ETOPOSIDE]: the values for the IC50 in the assay on A549, with HT-29 and with P388 were 1.03 µg/mL (≈ 1.75 µM), 1.7 µg/mL (≈ 2.89 µM) and 0.063 µg/mL (≈ 0.107 µM), respectively.

As to `COc1cc(C2CC(=O)c3cc4c(cc32)OCO4)cc(OC)c1O` (stereo not given), the figures for the IC50 with A549, in the assay on HT-29 and in the assay with P388 were 19.4 µg/mL (≈ 59.1 µM), 19.2 µg/mL (≈ 58.5 µM) and 1.7 µg/mL (≈ 5.18 µM), respectively.

In the case of `COc1cc([C@H]2C[C@H](O)c3cc4c(cc32)OCO4)cc(OC)c1O`, the concentration for half-maximal inhibition (IC50) came out at 9.9 µg/mL (≈ 30 µM) with A549, 12 µg/mL (≈ 36.3 µM) with HT-29 and 4.2 µg/mL (≈ 12.7 µM) with P388.

Regarding `COc1cc([C@H]2C[C@@H](OC3CCCCC3)c3cc4c(cc32)OCO4)cc(OC)c1O`, the concentration for half-maximal inhibition (IC50) is 12 µg/mL (≈ 29.1 µM) in the assay with A549, 10.3 µg/mL (≈ 25 µM) with HT-29 and 7.9 µg/mL (≈ 19.2 µM) in the assay on P388.

Regarding `COc1cc([C@@H]2c3cc4c(cc3[C@H](O)[C@@]23CCOC3=O)OCO4)cc(OC)c1OC`, the half-inhibitory concentration (IC50) with A549 turned out to be 5.1 µg/mL (≈ 12.3 µM); in the assay on HT-29, 5.3 µg/mL (≈ 12.8 µM); with P388 it was 2.5 µg/mL (≈ 6.03 µM).

Take `COc1cc([C@H]2C[C@H](OC(C)(C)C)c3cc4c(cc32)OCO4)cc(OC)c1O`: the IC50 in the assay with A549 was 31.3 µg/mL (≈ 81 µM); with HT-29 it was 28.8 µg/mL (≈ 74.5 µM); with P388 it was 7.1 µg/mL (≈ 18.4 µM).

As for `COc1cc([C@@H]2c3cc4c(cc3[C@H](O)[C@H]3COC(=O)[C@H]23)OCO4)cc(OC)c1OC` [PODOFILOX], the half-maximal inhibitory concentration (IC50) in the assay with A549 came out at 0.0043 µg/mL (≈ 0.0104 µM); with HT-29, 0.0043 µg/mL (≈ 0.0104 µM); in the assay on P388, 0.0013 µg/mL (≈ 0.00314 µM).
